# Measurements as given in ChEMBL document CHEMBL1687766, “In vitro activity of the new multivalent glycopeptide-cephalosporin antibiotic TD-1792 against vancomycin-nonsusceptible Staphylococcus isolates” (Antimicrob Agents Chemother, 2010).
# Legend:
# [1] = Plasma protein binding in human; assay type: ADME, cell-free; details: read-out: PPB (converted)
# Serum = assay: Drug level in serum of healthy human; assay type: ADME, cell-free
# [2] = Half life of healthy human; assay type: ADME, organism-based; details: in vivo
# Staphylococcus aureus [3] = assay: Antimicrobial activity against vancomycin-intermediate Staphylococcus aureus isolate NJ992 after 24 hrs by microdilution method; assay type: functional; details: isolate NJ992, 24 h
# In short: (§1)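 Broth microdilution per CLSI, inoculum 5 × 10^5 CFU/ml, Mueller-Hinton broth with 12.5 μg/ml magnesium and 25 μg/ml calcium (SMHB). Daptomycin was instead tested in SMHB at physiologic calcium (final 1.1 to 1.3 mM). Incubation 24 h at 35°C; MIC read; run in duplicate. MBC from 5-μl samples of clear wells plated on BHI agar, 24 h at 35°C.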
# Staphylococcus aureus [4] = assay: Antimicrobial activity against vancomycin-resistant Staphylococcus aureus isolate MI assessed as bacterial count at 32 times MIC after 24 hrs by colony counting method; assay type: functional
# In short: (§2)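 Time-kill in triplicate. Mid-exponential culture (OD600 ~0.3) diluted in supplemented Mueller-Hinton broth to 5 × 10^6 CFU/ml. Daptomycin was run at physiologic calcium, 1.1 to 1.3 mM. […] Samples at 0, 1, 4, 8 and 24 h were diluted in cold saline or vacuum filtered, then spiral-plated on BHI agar for 24 h at 35°C. Value is the log10 CFU/ml change from baseline at 24 h.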
# Staphylococcus aureus [5] = assay: Antimicrobial activity against vancomycin-intermediate Staphylococcus aureus isolate NJ992 assessed as bacterial count at 32 times MIC after 24 hrs by colony counting method; assay type: functional
# In short: (§3)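 24-h time-kill run in triplicate in supplemented Mueller-Hinton broth (12.5 μg/ml Mg, 25 μg/ml Ca), adjusted to 1.1–1.3 mM Ca for daptomycin. […] Samples were taken at 0, 1, 4, 8 and 24 h and counted on BHI agar after 24 h at 35°C. Value is log10 CFU/ml change from baseline at 24 h.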
# Staphylococcus aureus [6] = assay: Antimicrobial activity against vancomycin-resistant Staphylococcus aureus isolate PA assessed as bacterial count at 16 times MIC after 24 hrs by colony counting method; assay type: functional; in short: as §2
# Staphylococcus aureus [7] = assay: Antimicrobial activity against vancomycin-intermediate Staphylococcus aureus isolate MU50 after 24 hrs by microdilution method; assay type: functional; details: isolate MU50, 24 h; in short: as §1
# Staphylococcus aureus [8] = assay: Antimicrobial activity against vancomycin-intermediate Staphylococcus aureus isolate NJ992 assessed as bacterial count at 8 times MIC after 24 hrs by colony counting method; assay type: functional; in short: as §3
# Staphylococcus aureus [9] = assay: Antimicrobial activity against vancomycin-resistant Staphylococcus aureus isolate PA assessed as bacterial count at 32 times MIC after 24 hrs by colony counting method; assay type: functional; in short: as §2
# Staphylococcus aureus [10] = assay: Antimicrobial activity against vancomycin-resistant Staphylococcus aureus isolate PA after 24 hrs by microdilution method; assay type: functional; in short: as §1
# Staphylococcus aureus [11] = assay: Antimicrobial activity against vancomycin-resistant Staphylococcus aureus isolate NY after 24 hrs by microdilution method; assay type: functional; in short: as §1
# Staphylococcus aureus [12] = assay: Antimicrobial activity against vancomycin-intermediate Staphylococcus aureus isolate MU50 assessed as bacterial count at 16 times MIC after 24 hrs by colony counting method; assay type: functional; in short: as §2
# Staphylococcus aureus [13] = assay: Antimicrobial activity against vancomycin-resistant Staphylococcus aureus isolate MI after 24 hrs by microdilution method; assay type: functional; in short: as §1
# Staphylococcus aureus [14] = assay: Antimicrobial activity against vancomycin-intermediate Staphylococcus aureus isolate MU50 assessed as bacterial count at 4 times MIC after 24 hrs by colony counting method; assay type: functional; in short: as §3
# Staphylococcus aureus [15] = assay: Antimicrobial activity against vancomycin-resistant Staphylococcus aureus isolate MI assessed as bacterial count at 8 times MIC after 24 hrs by colony counting method; assay type: functional; in short: as §2
# Staphylococcus aureus [16] = assay: Antimicrobial activity against vancomycin-intermediate Staphylococcus aureus after 24 hrs by microdilution method; assay type: functional; in short: as §1
# Staphylococcus aureus [17] = assay: Antimicrobial activity against vancomycin-heteroresistant Staphylococcus aureus after 24 hrs by microdilution method; assay type: functional; in short: as §1
# Staphylococcus aureus [18] = assay: Antimicrobial activity against vancomycin-resistant Staphylococcus aureus isolate MI assessed as bacterial count at 4 times MIC after 24 hrs by colony counting method; assay type: functional; in short: as §2
# [19] = test system: Staphylococcus haemolyticus; assay: Antimicrobial activity against vancomycin-intermediate Staphylococcus haemolyticus after 24 hrs by microdilution method; assay type: functional
# In short: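 CLSI broth microdilution in supplemented Mueller-Hinton broth (12.5 μg/ml Mg, 25 μg/ml Ca), with Ca adjusted to 1.1–1.3 mM for daptomycin. Inoculum was 5 × 10^5 CFU/ml, incubated 24 h at 35°C, done in duplicate. For MBC, clear wells were plated on BHI agar and read after 24 h at 35°C.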
# Staphylococcus aureus [20] = assay: Antimicrobial activity against vancomycin-resistant Staphylococcus aureus isolate PA assessed as bacterial count at 4 times MIC after 24 hrs by colony counting method; assay type: functional; in short: as §2
# Staphylococcus aureus [21] = assay: Antimicrobial activity against vancomycin-intermediate Staphylococcus aureus isolate NJ992 assessed as bacterial count at 4 times MIC after 24 hrs by colony counting method; assay type: functional; in short: as §3
# Staphylococcus aureus [22] = assay: Antimicrobial activity against vancomycin-intermediate Staphylococcus aureus isolate NJ992 assessed as bacterial count at 16 times MIC after 24 hrs by colony counting method; assay type: functional; in short: as §3
# Staphylococcus aureus [23] = assay: Antimicrobial activity against vancomycin-resistant Staphylococcus aureus isolate MI assessed as bacterial count at 16 times MIC after 24 hrs by colony counting method; assay type: functional; in short: as §2
# Staphylococcus aureus [24] = assay: Antimicrobial activity against vancomycin-intermediate Staphylococcus aureus isolate MU50 assessed as bacterial count at 32 times MIC after 24 hrs by colony counting method; assay type: functional; in short: as §3
# Staphylococcus aureus [25] = assay: Antimicrobial activity against vancomycin-resistant Staphylococcus aureus isolate PA assessed as bacterial count at 8 times MIC after 24 hrs by colony counting method; assay type: functional; in short: as §2
# Staphylococcus aureus [26] = assay: Antimicrobial activity against vancomycin-intermediate Staphylococcus aureus isolate MU50 assessed as bacterial count at 8 times MIC after 24 hrs by colony counting method; assay type: functional; in short: as §3
# Staphylococcus aureus [27] = assay: Antimicrobial activity against methicillin-resistant Staphylococcus aureus infected in patient with complicated skin and skin structure infections assessed as cure rate; assay type: functional
# [28] = Staphylococcus haemolyticus, 24 h
Compound,MBC (Staphylococcus aureus [3]) [µg/mL],MIC (Staphylococcus aureus [3]) [µg/mL],log10CFU/ml (Staphylococcus aureus [5]),MBC (Staphylococcus aureus [7]) [µg/mL],log10CFU/ml (Staphylococcus aureus [8]),MBC (Staphylococcus aureus [10]) [µg/mL],MBC (Staphylococcus aureus [11]) [µg/mL],MIC (Staphylococcus aureus [11]) [µg/mL],log10CFU/ml (Staphylococcus aureus [12]),MBC (Staphylococcus aureus [13]) [µg/mL],MIC (Staphylococcus aureus [13]) [µg/mL],log10CFU/ml (Staphylococcus aureus [14]),MBC50 (Staphylococcus aureus [16]) [µg/mL],MBC90 (Staphylococcus aureus [16]) [µg/mL],"MBC (Staphylococcus aureus [16]; Staphylococcus aureus, 24 h) [µg/mL]","MIC50 (Staphylococcus aureus [16]; Staphylococcus aureus, 24 h) [µg/mL]","MIC90 (Staphylococcus aureus [16]; Staphylococcus aureus, 24 h) [µg/mL]","MBC (Staphylococcus aureus [17]; Staphylococcus aureus, 24 h) [µg/mL]","MIC50 (Staphylococcus aureus [17]; Staphylococcus aureus, 24 h) [µg/mL]","MIC90 (Staphylococcus aureus [17]; Staphylococcus aureus, 24 h) [µg/mL]",also measured
CN[C@H](CC(C)C)C(=O)N[C@H]1C(=O)N[C@@H](CC(N)=O)C(=O)N[C@H]2C(=O)N[C@H]3C(=O)N[C@H](C(=O)N[C@H](C(=O)NCCCO/N=C(\C(=O)N[C@@H]4C(=O)N5C(C(=O)[O-])=C(C[n+]6ccccc6)CS[C@H]45)c4nc(N)sc4Cl)c4cc(O)cc(O)c4-c4cc3ccc4O)[C@H](O)c3ccc(c(Cl)c3)Oc3cc2cc(c3O[C@@H]2O[C@H](CO)[C@@H](O)[C@H](O)[C@H]2O[C@H]2C[C@](C)(N)[C@H](O)[C@H](C)O2)Oc2ccc(cc2Cl)[C@H]1O,–,–,–,–,–,–,–,–,–,–,–,–,–,–,–,–,–,–,–,–,fraction unbound [1]: 0.51; Drug uptake (Serum): 4.65 µg/mL; half-life [2]: 6.8 h
CC(=O)NC[C@H]1CN(c2ccc(N3CCOCC3)c(F)c2)C(=O)O1 [LINEZOLID],2,1,4.89,32,3.66,4,0.5,0.25,4.25,16,1,3.19,8,32,1,2,2,1,2,2,"log10CFU/ml (Staphylococcus aureus [4]): 4.52; log10CFU/ml (Staphylococcus aureus [6]): 4.24; MIC (Staphylococcus aureus [7]): 1 µg/mL; log10CFU/ml (Staphylococcus aureus [9]): 4.95; log10CFU/ml (Staphylococcus aureus [15]): 1.55; log10CFU/ml (Staphylococcus aureus [18]): 1.31; MBC50 [19]: 8 µg/mL; MBC90 [19]: 32 µg/mL; MBC [19, 28]: 1 µg/mL; MIC50 [19, 28]: 2 µg/mL; MIC90 [19, 28]: 2 µg/mL; log10CFU/ml (Staphylococcus aureus [20]): 3.24; log10CFU/ml (Staphylococcus aureus [21]): 2.13; log10CFU/ml (Staphylococcus aureus [22]): 3.98; log10CFU/ml (Staphylococcus aureus [23]): 3.64; log10CFU/ml (Staphylococcus aureus [24]): 4.8; log10CFU/ml (Staphylococcus aureus [25]): 4.2; log10CFU/ml (Staphylococcus aureus [26]): 3.26"
CN[C@H](CC(C)C)C(=O)N[C@H]1C(=O)N[C@@H](CC(N)=O)C(=O)N[C@H]2C(=O)N[C@H]3C(=O)N[C@H](C(=O)N[C@H](C(=O)O)c4cc(O)cc(O)c4-c4cc3ccc4O)[C@H](O)c3ccc(c(Cl)c3)Oc3cc2cc(c3O[C@@H]2O[C@H](CO)[C@@H](O)[C@H](O)[C@H]2O[C@H]2C[C@](C)(N)[C@H](O)[C@H](C)O2)Oc2ccc(cc2Cl)[C@H]1O [VANCOMYCIN],8,8,4.79,4,4.3,64,128,64,4.48,> 2050,1020,2.71,4,8,4,4,8,4,4,8,"MIC (Staphylococcus aureus [10]): 32 µg/mL; MIC (Staphylococcus aureus [16]; Staphylococcus aureus, 24 h): 4 µg/mL; MBC50 (Staphylococcus aureus [17]): 4 µg/mL; MBC90 (Staphylococcus aureus [17]): 8 µg/mL; MIC (Staphylococcus aureus [17]; Staphylococcus aureus, 24 h): 4 µg/mL; MBC50 [19]: 4 µg/mL; MBC90 [19]: 8 µg/mL; MBC [19, 28]: 4 µg/mL; MIC [19, 28]: 4 µg/mL; MIC50 [19, 28]: 4 µg/mL; MIC90 [19, 28]: 8 µg/mL; log10CFU/ml (Staphylococcus aureus [21]): 2.88; log10CFU/ml (Staphylococcus aureus [22]): 4.58; log10CFU/ml (Staphylococcus aureus [24]): 4.41; log10CFU/ml (Staphylococcus aureus [26]): 3.32; Activity (Staphylococcus aureus [27]): 91.9%"
